Measured values reported in ChEMBL document CHEMBL3272123, “11,12-secoprostaglandins. 4. 7-(N-alkylmethanesulfonamido) heptanoic acids” (1977).
Active and inactive are the calls of the source. The rule behind the calls is not given here.

Columns and labels:
Cavia porcellus [1] = assay: Antithrombotic activity in po dosed guinea pig assessed as inhibition of collagen-induced platelet aggregation; assay type: functional
Mus musculus [2] = organism: Mus musculus; assay: Stimulation of prostanoid receptor-mediated cAMP-[14C] production in Charles River CD-1 mouse ovary at 25 ug/ml preincubated with adenine-8-[14C] for 1 hr followed by compound addition measured after 30 mins in presence of theophylline relative to control; assay type: tissue-based; conditions: Female gonad
How it was run: (§1)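 Ovaries from virgin female mice over 70 days old, denuded of fat; three ovaries (15-25 mg) per flask in aerated Krebs-Ringer phosphate pH 7.2 with 1 μCi adenine-8-¹⁴C, 1 h at 37 °C with shaking. Theophylline and compound (in Me₂SO) added, then 30 min at 37 °C. Stopped with TCA, tissue homogenized, ¹⁴C-cAMP isolated. Fold increase = treated/untreated cAMP; 2-3-fold taken as significant.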

Mus musculus [3] = organism: Mus musculus; assay: Stimulation of prostanoid receptor-mediated cAMP-[14C] production in Charles River CD-1 mouse ovary at 0.1 ug/ml preincubated with adenine-8-[14C] for 1 hr followed by compound addition measured after 30 mins in presence of theophylline relative to control; assay type: tissue-based; conditions: Female gonad; how it was run: as §1
Mus musculus [4] = organism: Mus musculus; assay: Stimulation of prostanoid receptor-mediated cAMP-[14C] production in Charles River CD-1 mouse ovary at 10 ug/ml preincubated with adenine-8-[14C] for 1 hr followed by compound addition measured after 30 mins in presence of theophylline relative to control; assay type: tissue-based; conditions: Female gonad; how it was run: as §1
Mus musculus [5] = organism: Mus musculus; assay: Stimulation of prostanoid receptor-mediated cAMP-[14C] production in Charles River CD-1 mouse ovary at 1 ug/ml preincubated with adenine-8-[14C] for 1 hr followed by compound addition measured after 30 mins in presence of theophylline relative to control; assay type: tissue-based; conditions: Female gonad; how it was run: as §1
Mus musculus [6] = organism: Mus musculus; assay: Stimulation of prostanoid receptor-mediated cAMP-[14C] production in Charles River CD-1 mouse ovary at 100 ug/ml preincubated with adenine-8-[14C] for 1 hr followed by compound addition measured after 30 mins in presence of theophylline relative to control; assay type: tissue-based; conditions: Female gonad; how it was run: as §1
Bos taurus = organism: Bos taurus; assay: Inhibition of cAMP phosphodiesterase in beef heart using cAMP as substrate at 100 ug/ml
How it was run: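 Beef heart cAMP phosphodiesterase tested against 0.4 mM cAMP substrate.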

Mus musculus [7] = organism: Mus musculus; assay: Stimulation of prostanoid receptor-mediated cAMP-[14C] production in Charles River CD-1 mouse ovary at 0.01 ug/ml preincubated with adenine-8-[14C] for 1 hr followed by compound addition measured after 30 mins in presence of theophylline relative to control; assay type: tissue-based; conditions: Female gonad; how it was run: as §1
Cavia porcellus [8] = assay: Antithrombotic activity in ip dosed guinea pig assessed as inhibition of collagen-induced platelet aggregation; assay type: functional
Mus musculus [9] = organism: Mus musculus; assay: Stimulation of prostanoid receptor-mediated cAMP-[14C] production in Charles River CD-1 mouse ovary at 0.05 ug/ml preincubated with adenine-8-[14C] for 1 hr followed by compound addition measured after 30 mins in presence of theophylline relative to control; assay type: tissue-based; conditions: Female gonad; how it was run: as §1

fold change (FC) (Mus musculus [2]) | fold change (FC) (Mus musculus [3]) | fold change (FC) (Mus musculus [4]) | fold change (FC) (Mus musculus [5]) | fold change (FC) (Mus musculus [6]) | inhibition (Bos taurus) | fold change (FC) (Mus musculus [7]) | fold change (FC) (Mus musculus [9]) | Structure (SMILES) | ED50 (Cavia porcellus [1]) [mg/kg] | Activity (Cavia porcellus [1]) | ED50 (Cavia porcellus [8]) [mg/kg]
25 | – | 23 | – | 45 | – | – | – | CCCCC[C@@H](O)CCCN(CCCCCCC(=O)O)S(C)(=O)=O | 8.2 | – | –
5 | – | 3 | – | 10 | – | – | – | CS(=O)(=O)N(CCCCCCC(=O)O)CCCC1(O)CCCCC1 | – | – | –
56 | – | 40 | – | 61 | inactive | – | – | CCCCCC(O)CCCN(CCCCCCC(=O)O)S(C)(=O)=O (racemic) | 6 | – | –
19 | – | 11 | – | 27 | – | – | – | CCCCCC(O)/C=C/CN(C/C=C\CCCC(=O)O)S(C)(=O)=O (racemic) | – | – | –
18 | – | 16 | – | 37 | – | – | – | CCCCCC(O)CCCN(C/C=C\CCCC(=O)O)S(C)(=O)=O (racemic) | – | – | –
30 | – | 21 | – | 39 | – | – | – | CCCCCC(O)CCCN(CC#CCCCC(=O)O)S(C)(=O)=O (racemic) | – | – | –

Second part, the compound before the results:

Structure (SMILES) | fold change (FC) (Mus musculus [2]) | fold change (FC) (Mus musculus [3]) | fold change (FC) (Mus musculus [4]) | fold change (FC) (Mus musculus [5]) | fold change (FC) (Mus musculus [6]) | inhibition (Bos taurus) | fold change (FC) (Mus musculus [7]) | fold change (FC) (Mus musculus [9]) | ED50 (Cavia porcellus [1]) [mg/kg] | Activity (Cavia porcellus [1]) | ED50 (Cavia porcellus [8]) [mg/kg]
CCCCC[C@H](O)CCCN(CCCCCCC(=O)O)S(C)(=O)=O | 55 | 1 | 54 | 8 | 68 | – | – | – | 5 | – | –
CCCCCCCCCN(CCCCCCC(=O)O)S(C)(=O)=O | 14 | – | 13 | – | 15 | – | – | – | – | – | –
CCCCC[C@H](O)CCC1CCC(=O)[C@@H]1CCCCCCC(=O)O (some centres undefined) | 26 | – | 25 | 10 | 19 | – | – | – | – | – | –
CCCCCC(O)C#CCN(CCCCCCC(=O)O)S(C)(=O)=O (racemic) | 21 | – | 21 | – | 36 | – | – | – | – | – | –
CCCCCC(O)CCCC(CCCCCCC(=O)O)C(C)=O (racemic) | 14 | 1 | 11 | 2 | 23 | – | – | – | – | – | –
CCCCCC(O)CCCN(CCCCOCC(=O)O)S(C)(=O)=O (racemic) | 27 | – | 24 | – | 38 | – | – | – | – | – | –
CCCCC[C@H](O)/C=C/[C@H]1[C@H](O)CC(=O)[C@@H]1CCCCCCC(=O)O [ALPROSTADIL] | 62 | 29 | 60 | 54 | 62 | – | 8 | 25 | – | inactive | 0.02
